T cruzi growth-1: T. cruzi intracellular proliferation inhibitors, primary screen, cell-based, beta-gal Tulahuen parasites, NIH3T3 host, luminescence | T. cruzi beta-gal in NIH3T3, GalScreen luminescence, 90 h | inhibition, % at 8.34 µM | 77,000 tested, 5.9% active | AID 624255, 2012;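 active means mean inhibition above about 93%, with at least 55% of replicates each passing it, limit read from the data, passing the limit was not always enough; inconclusive means only one of those two conditions holds; inactive means neither condition holds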
KDM4C inh: inhibitors of GASC-1 (KDM4C) histone demethylase, primary screen, biochemical, single concentration HTS | 96,000 tested, 0.15% active | GST-KDM4C 2-372, H3K9me3 peptide, LANCE TR-FRET | inhibition, % at 12.5 µM | Lysine-specific demethylase 4C (Homo sapiens), Q9H3R0;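 active means mean replicate inhibition above about 25%, with at least 55% of replicates also reaching it, limit read from the data, passing the limit was not always enough; inconclusive means only one of those two conditions met; inactive means neither condition met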
Target sequence (Q9H3R0 2-372 limits assumed): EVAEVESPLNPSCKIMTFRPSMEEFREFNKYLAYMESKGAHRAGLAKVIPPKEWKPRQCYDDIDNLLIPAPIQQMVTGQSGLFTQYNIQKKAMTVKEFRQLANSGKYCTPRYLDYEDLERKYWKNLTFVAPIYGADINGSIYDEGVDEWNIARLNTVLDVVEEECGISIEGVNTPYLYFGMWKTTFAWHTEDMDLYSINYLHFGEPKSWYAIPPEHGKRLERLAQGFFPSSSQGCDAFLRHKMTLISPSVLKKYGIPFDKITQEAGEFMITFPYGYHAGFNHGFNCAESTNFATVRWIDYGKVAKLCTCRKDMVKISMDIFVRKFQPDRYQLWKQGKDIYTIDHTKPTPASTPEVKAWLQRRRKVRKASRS
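Test system: N-terminal GST-fused human GASC-1 (KDM4C) fragment, residues 2-372; quantity: GASC-1 enzyme at 10 nM final in reaction; dosing: single dose; schedule: 30 min demethylation and 1 h detection at room temperature; signal: LANCE TR-FRET, excitation 340 nm, emissions 618 and 671 nm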
IDH1 mut inh: inhibitors of IDH1 R132H reductase, primary screen, biochemical, plate reader, single point. Isocitrate dehydrogenase [NADP] cytoplasmic (Homo sapiens), O75874. diaphorase/resazurin fluorescence, 60 min. inhibition, % at 10 µM. 70,000 tested, 0.18% active. AID 624101, 2012; in the data active means inhibition above about 34%; inconclusive means no clear call, values can overlap the other calls; inactive means below about 11%
Target sequence (O75874 whole entry R132H): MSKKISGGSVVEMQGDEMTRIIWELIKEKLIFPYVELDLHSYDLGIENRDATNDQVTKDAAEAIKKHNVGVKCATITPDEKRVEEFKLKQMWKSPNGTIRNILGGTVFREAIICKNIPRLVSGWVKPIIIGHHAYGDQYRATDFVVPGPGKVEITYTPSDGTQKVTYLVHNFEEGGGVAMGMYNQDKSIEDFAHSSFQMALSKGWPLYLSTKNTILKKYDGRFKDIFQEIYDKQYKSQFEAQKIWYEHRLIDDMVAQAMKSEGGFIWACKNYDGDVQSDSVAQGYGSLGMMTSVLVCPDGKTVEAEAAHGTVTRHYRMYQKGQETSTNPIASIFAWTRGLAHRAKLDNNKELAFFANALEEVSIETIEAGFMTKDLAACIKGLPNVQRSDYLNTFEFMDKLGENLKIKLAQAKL
T cruzi growth-2: T. cruzi intracellular proliferation inhibitors, confirmation, cell-based, NIH3T3 host, beta-gal parasite, luminescence, cherry-pick; inhibition, % at 8.35 µM; shares compounds with T cruzi growth-1; 5,600 tested, 72% active; T. cruzi beta-gal in NIH3T3, GalScreen luminescence, 90 h; AID 651739, 2012;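 active means mean replicate inhibition above about 95% and at least 55% of replicates individually reaching it, limit read from the data; inconclusive means only one of the two criteria is met; inactive means neither criterion is met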
T cruzi growth-3: inhibitors of intracellular T. cruzi replication, confirmation, NIH3T3 host cells, beta-gal parasites, cherry-pick, set 2 | shares compounds with T cruzi growth-1 | T. cruzi beta-gal in NIH3T3, GalScreen luminescence, 90 h | inhibition, % at 2.09 µM | 5,600 tested, 21% active | AID 651740, 2012;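 active means mean inhibition above about 95%, with at least 55% of replicates also reaching it, limit read from the data; inconclusive means meets just one of the two conditions; inactive means meets neither condition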
3T3 cytotox: cytotoxicity in mouse NIH/3T3 fibroblasts, confirmation, cytotoxicity control for T. cruzi proliferation inhibitor project, cell-based, cherry-pick, single point; NIH/3T3 viability, CellTiter-Glo ATP luminescence, 90 h; 5,600 tested, 14% active; shares compounds with T cruzi growth-1; cytotoxicity (signal decrease), % at 8.35 µM;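 active means mean signal decrease across replicates above about 35% based on untreated-well scatter, with enough replicates individually passing, limit read from the data; inconclusive means no rule stated though some were filed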
3T3 cytotox 2: NIH/3T3 fibroblast cytotoxicity, confirmation, cytotoxicity control, cell-based, cherry-pick, single point, set 2 | 5,600 tested, 56% active | shares compounds with T cruzi growth-1 | NIH/3T3 viability, CellTiter-Glo ATP luminescence, 90 h | inhibition, % at 24.9 µM;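 active means mean loss of cell viability signal at or above a set limit, and enough replicates individually reaching it; inconclusive means meets only the mean limit or only the replicate share; inactive means meets neither condition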
Hits are given with their value; 0 = inactive; ? = inconclusive; - = not tested or not shown; + = active, no number. Only a selection was taken, and hits are over-represented in it overall.

SMILES | T cruzi growth-1 | KDM4C inh | IDH1 mut inh | T cruzi growth-2 | T cruzi growth-3 | 3T3 cytotox | 3T3 cytotox 2
O=C(COc1ccccc1Cl)Nc1ccccc1NC(=O)c1ccco1 | - | - | 0 | - | - | - | -
CCn1c(SCC(=O)Nc2cccc(C)c2C)nnc1-c1ccc(Cl)c(Cl)c1 | - | - | 0 | - | - | - | -
COc1ccccc1-c1ccc2c(c1)O[C@H](CN(C)S(=O)(=O)c1ccc(C)cc1)[C@H](C)CN([C@H](C)CO)S2(=O)=O | 120.2 | 0 | 0 | 99.6 | ? | 0 | 53.1
Cc1ccccc1S(=O)(=O)N1[C@H](C#N)[C@@H](c2ccc(-c3ccc(F)cc3)cc2)[C@@H]1CO | 0 | 0 | - | - | - | - | -
C[C@H](CO)N1C[C@H](C)[C@@H](CN(C)S(=O)(=O)c2cn(C)cn2)Oc2cc(C#Cc3cccc(F)c3)ccc2S1(=O)=O | 0 | 0 | 0 | - | - | - | -
C[C@@H]1CCCCO[C@H](CN(C)C(=O)C2CCCCC2)[C@H](C)CN([C@@H](C)CO)C(=O)c2cc(NC(=O)Nc3cccc4ccccc34)ccc2O1 | ? | 0 | - | 105 | 0 | 0 | 0
C[C@@H]1CN([C@H](C)CO)C(=O)Cc2cc(NC(=O)Nc3cccc4ccccc34)ccc2O[C@@H]1CN(C)Cc1ccc(Cl)c(Cl)c1 | ? | 0 | - | 108 | 107 | 44 | 0
COc1ccc(S(=O)(=O)Nc2ccc3c(c2)C(=O)N([C@H](C)CO)C[C@@H](C)[C@@H](CN(C)S(=O)(=O)c2ccc(OC)cc2)OCCCC[C@H](C)O3)cc1 | 0 | 0 | 0 | - | - | - | -
O=C(c1cccc(F)c1)N1CCCCN2[C@H](CO)[C@H](c3ccc(-c4ccccc4)cc3)[C@H]2C1 | 103 | 0 | - | 109 | 0 | 0 | 88
Cc1ccc(C2CC(=O)c3cnc(NCCN4CCOCC4)nc3C2)cc1 (centres undefined) | - | - | 0 | - | - | - | -
C[C@H](CO)N1C[C@H](C)[C@H](CN(C)Cc2ccc(C(=O)O)cc2)Oc2c(NS(=O)(=O)c3cn(C)cn3)cccc2C1=O | ? | 0 | - | 0 | 0 | 0 | 0
C[C@H](CO)N1C[C@H](C)[C@H](CN(C)Cc2ccncc2)Oc2cc(Br)ccc2S1(=O)=O | 0 | - | - | - | - | - | -
COCC#Cc1cnc2c(c1)C(=O)N([C@H](C)CO)C[C@@H](C)[C@H](CN(C)C(=O)C1CC1)O2 | 97 | 0 | - | 0 | 0 | 0 | 0
Cc1noc(C)c1S(=O)(=O)Nc1ccc2c(c1)C(=O)N([C@H](C)CO)C[C@H](C)[C@H](CN(C)S(=O)(=O)c1ccc(F)cc1)OCCCC[C@@H](C)O2 | - | 0 | - | - | - | - | -
COc1ccc(NC(=O)N2CCCCN3[C@H](C2)[C@H](c2ccc(C4=CCCC4)cc2)[C@@H]3CO)cc1 | 0 | - | - | - | - | - | -
COc1ccc(NC(=O)N(C)C[C@@H]2Oc3cc(-c4cccc(C(=O)N(C)C)c4)ccc3S(=O)(=O)N([C@H](C)CO)C[C@@H]2C)cc1 | - | 0 | 0 | - | - | - | -
O=C(NCc1ccc(F)cc1)[C@H]1[C@H](CO)[C@H]2Cn3c(cccc3=O)[C@@H]1N2Cc1cccnc1 | 99.1 | 0 | - | 0 | 0 | 0 | 0
COc1cccc(CNC(=O)c2cc3c(c(-c4cccc(-c5ccncc5)c4)n2)[C@H](CCO)N([S@@](=O)C(C)(C)C)C3)c1 | 99.7 | 0 | 0 | 110.0 | 0 | 0 | 52.1
O=C(c1ccc(F)cc1)N1CCCCN2[C@H](CO)[C@H](c3ccc(-c4ccc(F)cc4)cc3)[C@H]2C1 | 107 | - | - | 103 | 0 | 0 | 105
C[C@H]1CN([C@@H](C)CO)C(=O)c2cc(NC(=O)CCCN(C)C)ccc2O[C@@H]1CN(C)S(C)(=O)=O | 104.2 | 0 | 0 | 0 | 0 | 0 | 0
C[C@@H](O)C#Cc1ccc2c(c1)O[C@H](CN(C)Cc1ccccn1)[C@@H](C)CN([C@@H](C)CO)S2(=O)=O | 0 | 0 | 0 | - | - | - | -
COCC#Cc1ccc2c(c1)O[C@@H](CN(C)Cc1ccncc1)[C@@H](C)CN([C@@H](C)CO)S2(=O)=O | ? | 0 | 0 | 97 | 0 | 0 | 0
C[C@H](CO)N1C[C@H](C)[C@H](CN(C)Cc2cccnc2)Oc2ncc(C#CCc3ccccc3)cc2C1=O | 0 | 0 | 0 | - | - | - | -
COc1ccc(OC)c(NC(=O)CN(c2cc(C(F)(F)F)ccc2Cl)S(C)(=O)=O)c1 | - | - | 0 | - | - | - | -
Cc1nnc(Nc2ccc(OCC(=O)N3CCN(c4ccccc4)CC3)cc2)c2ccccc12 | - | - | 0 | - | - | - | -
SMILES | T cruzi growth-1 | KDM4C inh | IDH1 mut inh | T cruzi growth-2 | T cruzi growth-3 | 3T3 cytotox | 3T3 cytotox 2
CN(C)C(=O)[C@@H]1[C@@H](CO)[C@@H]2Cn3c(ccc(C4=CCCC4)c3=O)[C@@H]2N1Cc1ccccn1 | 0 | 0 | - | - | - | - | -
COc1ccccc1-c1ccc([C@@H]2[C@@H](C#N)N(C(=O)C3CCC3)[C@H]2CO)cc1 | 0 | 0 | - | - | - | - | -
Cc1ccc([N+](=O)[O-])cc1N(CC(=O)O)S(C)(=O)=O | - | - | 0 | - | - | - | -
O=C(CSc1nnc(-c2ccncc2)o1)Nc1cccc(C(F)(F)F)c1 | - | - | 0 | - | - | - | -
COc1ccccc1-c1ccc2c(c1)O[C@H](CN(C)S(=O)(=O)c1ccc(F)cc1)[C@@H](C)CN([C@H](C)CO)S2(=O)=O | 0 | 0 | 0 | - | - | - | -
Cc1nc(SCC(=O)Nc2ccc3ccccc3c2)n[nH]1 | - | - | 0 | - | - | - | -
COc1ccc(Cl)cc1N(CC(=O)Nc1cc(Cl)ccc1Cl)S(C)(=O)=O | - | - | 0 | - | - | - | -
CCC(=O)N1CC[C@@H]2[C@@H](CO)N(C)c3ccc(-c4ccccc4F)cc3[C@@H]21 | 0 | 0 | - | - | - | - | -
CN(C)CC(=O)Nc1ccc2c(c1)[C@H]1C[C@@H](CC(=O)N3CCc4ccccc4C3)O[C@H](CO)[C@H]1O2 | 105.1 | 0 | 0 | 0 | 0 | 0 | 0
CC(C)CC#Cc1ccc2c(c1)O[C@@H](CN(C)C(=O)NC1CCCC1)[C@H](C)CN([C@@H](C)CO)S2(=O)=O | 118 | 0 | 0 | 100 | 0 | 0 | 0
COC(=O)c1ccc(-n2nnnc2SCC(=O)Nc2ccccc2)cc1 | - | - | 0 | - | - | - | -
C[C@@H]1CN([C@@H](C)CO)C(=O)c2cccc(NC(=O)c3nc4ccccc4s3)c2O[C@@H]1CN(C)C(=O)Nc1ccc(F)cc1 | 0 | 0 | - | - | - | - | -
COc1ccc(NC(=O)Nc2ccc3c(c2)C(=O)N([C@H](C)CO)C[C@@H](C)[C@@H](CN(C)C(=O)Nc2ccc(OC)cc2)OCCCC[C@@H](C)O3)cc1 | - | 0 | 0 | - | - | - | -
CC(=O)c1ccc(NC(=O)C(C)N2C(=O)C3C4C=CC(C5CC45)C3C2=O)cc1 (centres undefined) | - | - | 0 | - | - | - | -
O=S(=O)(c1ccc(-c2ccon2)s1)N(Cc1ccccn1)Cc1ccccn1 | - | - | 0 | - | - | - | -
COC(=O)c1c(NC(=O)C(C)Oc2ccc(F)cc2)sc(C(C)=O)c1C (centres undefined) | - | - | 0 | - | - | - | -

Bioassay records: PubChem BioAssay, Broad Institute
